Screening results (PubChem)
SENP6 block – inhibitors of human SENP6 protease. 330,000 tested, 1.8% active. inhibition, % at 10 µM. Recombinant SENP6 catalytic domain, aminoluciferin luminescence. Q9GZR1;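 active = inhibition above about 50% at the single tested dose, limit read from the data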
SENP8 block-1 – SENP8 protease inhibition | Q96LD8 | purified SENP8, Z-RLRGG-aminoluciferin cleavage, luminescence | inhibition, % at 10 µM | 330,000 tested, 1.2% active; in the data active = inhibition above about 50%
Target sequence (Q96LD8 whole entry, looked up): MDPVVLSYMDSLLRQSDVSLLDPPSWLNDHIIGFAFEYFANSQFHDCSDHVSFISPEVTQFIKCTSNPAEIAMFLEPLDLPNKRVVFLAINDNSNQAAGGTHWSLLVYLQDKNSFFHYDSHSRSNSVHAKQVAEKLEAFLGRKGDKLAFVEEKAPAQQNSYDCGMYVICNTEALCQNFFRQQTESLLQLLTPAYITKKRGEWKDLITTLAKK
SENP8 block-2 – inhibitors of human SENP8 protease; Q96LD8; recombinant SENP8, Nedd8 substrate fluorescence; inhibition, % at 20 µM; 360,000 tested, 0.64% active; AID 602440; in the data active = inhibition mostly above about 40%, no sharp cut-off; inactive = mostly below about 27%
Platelet DG rel – platelet dense granule release activity. inhibition, %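 (compounds screened at 7.5 µM in platelet-rich plasma)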. 300,000 tested, 0.22% active. AID 1663. human platelet-rich plasma, SFLLRN dense granule ATP release, luminescence;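 active = mean replicate score, as percent of positive control, at or above 50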
SENP7 inh – SENP7 protease inhibition; Q9BQF6; recombinant SENP7, Z-RLRGG-aminoluciferin luminescence, 40 min; inhibition, % at 5 µM; 330,000 tested, 1.5% active; AID 434973;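 active = inhibition above about 50% at the single test dose, limit read from the data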
SENP1 inh – inhibitors of human SENP1 SUMO protease catalytic domain. recombinant SENP1 catalytic domain, CyPet-SUMO1-YPet FRET cleavage. inhibition, % at 10 µM. 360,000 tested, 0.21% active. AID 624204. Q9P0U3;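 active = inhibition at least 30% at 10 µM, raw YFP signal under a set limit, fluorescence ratio 0.5 to 1.5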
Target sequence (Q9P0U3 419-644 limits assumed): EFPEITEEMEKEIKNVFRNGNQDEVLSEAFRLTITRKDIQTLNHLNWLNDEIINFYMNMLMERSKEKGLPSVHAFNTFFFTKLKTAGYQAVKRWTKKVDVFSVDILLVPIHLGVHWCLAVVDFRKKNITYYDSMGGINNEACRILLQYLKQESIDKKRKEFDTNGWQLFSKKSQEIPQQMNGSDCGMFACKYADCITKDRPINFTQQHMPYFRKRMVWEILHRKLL
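Controls: no-enzyme wells low, DMSO-plus-enzyme wells high control. Test system: human recombinant His6-tagged SENP1 catalytic domain enzyme. Reagent: SFCypet-SUMO1-SFYpet FRET protein substrate, 25 nM final. Doses: one dose per compound, 10 µM, 0.5% DMSO. Detection: FRET, CFP and YFP emission. Timing: 50 min reaction at room temperature.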
SENP8 confirm – confirmation of human SENP8 protease inhibitors; inhibition, % at 12.5 µM; shares compounds with SENP7 inh; Recombinant SENP8, Z-RLRGG-aminoluciferin luminescence, 60 min; 6,200 tested, 40% active; AID 488912;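 active = mean inhibition across replicates above about 50%, limit read from the data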
SENP6 conf – confirmation of human SENP6 protease inhibitors | shares compounds with SENP7 inh | recombinant SENP6, Z-RLRGG-aminoluciferin luminescence | inhibition, % at 12.5 µM | 6,200 tested, 58% active | AID 488915
SENP7 conf – human SENP7 inhibition, confirmed. shares compounds with SENP7 inh. recombinant SENP7, Z-RLRGG-aminoluciferin luminescence, 40 min. inhibition, % at 12.5 µM. 6,200 tested, 69% active. AID 488917
Casp3 SENP sel – inhibits human caspase-3 in SENP selectivity test; shares compounds with SENP7 inh; purified caspase-3, Z-DEVD-aminoluciferin luminescence, 60 min; inhibition, % at 12.5 µM; 6,200 tested, 60% active; AID 488918;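 active = mean inhibition above about 50%, limit read from the data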
Target sequence (P42574 28-227 limits assumed): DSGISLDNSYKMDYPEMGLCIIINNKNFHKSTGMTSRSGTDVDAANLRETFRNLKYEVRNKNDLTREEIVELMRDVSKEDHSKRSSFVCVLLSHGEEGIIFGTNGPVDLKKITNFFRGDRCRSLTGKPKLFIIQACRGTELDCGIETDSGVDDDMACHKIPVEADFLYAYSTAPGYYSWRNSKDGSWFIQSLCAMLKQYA
SENP luc ctr – counter-screen for SENP inhibitors: luminescence interference; shares compounds with SENP7 inh; Pre-incubated SENP8/Z-RLRGG-aminoluciferin, luciferase luminescence interference; inhibition, % at 12.5 µM; 6,200 tested, 39% active; AID 488919;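 active = mean inhibition above about 50% when retested at one dose, limit read from the data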
Each line names hits and unclear results; the compound was inactive in the other large screens (follow-up assays come after a bar, where shown). Shown are actives, neighbours in structure and some others; about 2.6% of the full set was active somewhere.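 The calls were made as follows, unless noted: active = mean inhibition above about 50% in the one-dose retest (limit read from the data); inactive = the rest.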

O=C(CNC(=O)c1ccco1)N/N=C/c1ccc(C(=O)O)cc1	none
Cc1ccc(OCc2nc(-c3ccccn3)no2)cc1	SENP7 inh 60.2 | SENP8 confirm inactive | SENP6 conf inactive | SENP7 conf 80.5 | Casp3 SENP sel 70.9 | SENP luc ctr inactive
COC(=O)c1ccn(CC(=O)NC2CCCCC2)n1	none
Nc1cccc(-c2nc3ccc(N)cc3s2)c1	SENP6 block 97, SENP8 block-1 94, Platelet DG rel 76, SENP7 inh 98 | SENP8 confirm 98 | SENP6 conf 98 | SENP7 conf 102 | Casp3 SENP sel 97 | SENP luc ctr 96
Cc1cc(NC(=O)c2ccccc2)ncc1NC(=O)c1ccco1	SENP6 block 91, SENP8 block-1 80, SENP7 inh 91 | SENP8 confirm 89 | SENP6 conf 88 | SENP7 conf 99 | Casp3 SENP sel 96 | SENP luc ctr 87
CN(C)c1ccc(C=c2c3cc(O)ccc3n3c2cc(-c2ccccc2)[n+]3C)cc1	none (no result: SENP6 block, SENP8 block-1, Platelet DG rel, SENP7 inh)
COc1ccc(-c2[nH]ncc2CN(C)Cc2nonc2C)c(OC)c1	none
CC(=O)Nc1ccc(NC(=O)CC2Nc3cccc4cccc(c34)NC2=O)cc1 (stereo not drawn)	SENP6 block 93, SENP8 block-1 75, SENP7 inh 75 | SENP8 confirm inactive | SENP6 conf inactive | SENP7 conf inactive | Casp3 SENP sel inactive | SENP luc ctr inactive
COCCn1c(C)cc(C(=O)CSc2nc3ccccc3o2)c1C	none
Cc1cccnc1Nc1nc(-c2ccc(F)cc2)cs1	SENP6 block 92, SENP8 block-1 89, SENP7 inh 93 | SENP8 confirm 89 | SENP6 conf 93 | SENP7 conf 101 | Casp3 SENP sel 74 | SENP luc ctr 53
Brc1ccc(Cn2c(-c3ccc(Br)o3)nc3ccccc32)o1	none (no result: SENP6 block, SENP8 block-1, SENP7 inh)
CCOC(=O)CC1C(=O)NCCN1C(=O)c1cccc(OC)c1 (stereo not drawn)	none
CCCCc1nc2cc(C(=O)NC3CCOC(C)(C)C3)ccc2o1 (stereo not drawn)	SENP7 inh 80 | SENP8 confirm inactive | SENP6 conf inactive | SENP7 conf inactive | Casp3 SENP sel inactive | SENP luc ctr inactive
CC(C)(C)c1cc[n+](C2=C([O-])c3ccccc3C(=O)/C2=N\S(=O)(=O)c2cccs2)cc1	SENP6 block 65.7, SENP8 block-1 51.3, SENP8 block-2 106.0 | SENP8 confirm 51.3 | SENP6 conf 75.4 | SENP7 conf inactive | Casp3 SENP sel inactive | SENP luc ctr inactive
Fc1ccc(-n2nnc(-c3nccs3)n2)cc1	SENP6 block 88.3, SENP8 block-1 86.8, SENP7 inh 91.3 | SENP8 confirm 87.5 | SENP6 conf 91.8 | SENP7 conf 100.5 | Casp3 SENP sel 96.2 | SENP luc ctr 67.1
Cc1cccc(-c2nc(-c3ccncc3)no2)c1	SENP8 block-1 79, SENP7 inh 82 | SENP8 confirm 58 | SENP6 conf 84 | SENP7 conf 97 | Casp3 SENP sel 85 | SENP luc ctr 56
COc1cc(S(N)(=O)=O)c(OC)cc1N	none
N/C(=N\OC(=O)/C=C/c1ccccc1)c1cccnc1	none
Cc1[nH]c(=O)sc1C(=O)NCc1ccc([N+](=O)[O-])cc1	none (no result: SENP6 block, SENP8 block-1, Platelet DG rel, SENP7 inh)
CCSC1=N/C(=C\c2ccc(-c3ccccc3[N+](=O)[O-])o2)C(=O)S1	SENP6 block 50 | SENP8 confirm inactive | SENP6 conf inactive | SENP7 conf inactive | Casp3 SENP sel inactive | SENP luc ctr inactive
O=C(O)C(Oc1ccc2cc(-c3ccc(Cl)cc3)c(=O)oc2c1)c1ccccc1 (stereo not drawn)	SENP6 block 77 | SENP8 confirm 74 | SENP6 conf 75 | SENP7 conf 63 | Casp3 SENP sel inactive | SENP luc ctr inactive
O=c1cc(O)c(-c2ccc(Cl)cc2)c(Cl)[nH]1	none
COc1ccccc1C(C(=O)c1ccccc1)c1ccc(O)cc1 (stereo not drawn)	none (no result: SENP6 block, SENP8 block-1, Platelet DG rel, SENP7 inh)
O=C(O)c1cccc(NC(=O)c2ccc(Cl)c(S(=O)(=O)N3CCCCCC3)c2)c1	SENP6 block 85.0, SENP8 block-1 78.2, SENP7 inh 84.5 | SENP8 confirm 90.1 | SENP6 conf 89.3 | SENP7 conf 98.3 | Casp3 SENP sel 55.0 | SENP luc ctr 79.3
Cc1cccc(-c2noc(-c3c(C)noc3C)n2)c1	SENP6 block 71, SENP8 block-1 57 | SENP8 confirm inactive | SENP6 conf inactive | SENP7 conf 52 | Casp3 SENP sel inactive | SENP luc ctr inactive
COc1cccc(C(=O)Nc2ccc(C(F)(F)F)n(C)c2=O)c1	SENP8 block-1 65, SENP7 inh 80 | SENP8 confirm inactive | SENP6 conf inactive | SENP7 conf 82 | Casp3 SENP sel 70 | SENP luc ctr inactive
Cc1ccc(C(=O)Nc2nc3ccc(S(C)(=O)=O)cc3s2)cc1C	none
N/C(=N\N=C\c1ccc(O)cc1)c1nonc1N	SENP6 block 93, SENP8 block-1 95, Platelet DG rel 65, SENP7 inh 98 | SENP8 confirm 97 | SENP6 conf 98 | SENP7 conf 102 | Casp3 SENP sel 98 | SENP luc ctr 96
Cc1ccc(C)c(S(=O)(=O)N2CCN(c3nc(-c4cccnc4)nc4ccccc34)CC2)c1	none (no result: Platelet DG rel)
O=C(COC(=O)/C=C/c1ccccc1Cl)Nc1cccnc1Cl	none (no result: Platelet DG rel)
O=c1c(Cl)c(NCCCO)cnn1-c1nc2ccccc2[nH]1	SENP6 block 62.0, SENP7 inh 69.0 | SENP8 confirm 58.8 | SENP6 conf 56.5 | SENP7 conf 84.9 | Casp3 SENP sel 89.1 | SENP luc ctr inactive
CN(C)c1ccc(/C=C/C(=O)c2cccc(Br)c2)cc1	SENP6 block 52 | SENP8 confirm inactive | SENP6 conf inactive | SENP7 conf inactive | Casp3 SENP sel inactive | SENP luc ctr inactive
N#C/C(=C\c1ccc(O)cc1)c1nc2ccccc2o1	SENP6 block 84, SENP8 block-1 74, SENP7 inh 63 | SENP8 confirm 81 | SENP6 conf 80 | SENP7 conf 93 | Casp3 SENP sel 62 | SENP luc ctr 74
